Assay results pooled from the literature.
Each line is one published result; the experiments were not run side by side.
Observed: enzyme activity
Mode: inhibitor
KIT D816V: Mast/stem cell growth factor receptor Kit (KIT, Homo sapiens, UniProt P10721, D816V)
KIT: Mast/stem cell growth factor receptor Kit (KIT, Homo sapiens, UniProt P10721)

SMILES | target | assay | conditions | inhibition [%]
COc1cc(-c2cc(-c3ccc(N4CCNCC4)cc3)cnc2N)cc(OC)c1OC | Mast/stem cell growth factor receptor Kit (KIT, Homo sapiens, UniProt P10721, V560G) | – | 1 µM | 5
O=C(CSc1nc2nccnc2c(=O)n1CCc1ccccc1)Nc1nccs1 | KIT D816V | – | 10 µM | 6
COc1cc2ncnc(Nc3ccc(Oc4ccccc4)cc3C)c2cc1OC | KIT | – | 1 µM | -1
CS(=O)(=O)Nc1cccc(-c2csc(NC(=O)CSc3nc4nccnc4c(=O)n3CCc3ccccc3)n2)c1 | KIT D816V | – | 10 µM | -1
CCOc1cc(-c2nncn2C)ccc1Nc1ncc2cc(C)nc(NCC(C)(C)C)c2n1 | KIT | FRET | 1 µM | < 15
CCCS(=O)(=O)Nc1ccc(F)c(C(=O)c2c[nH]c3ncc(-c4ccc(Cl)cc4)cc23)c1F | KIT | – | 1 µM | < 20
COc1cc2ncnc(Nc3ccc(Oc4ccccc4)c(C)c3C)c2cc1OC | KIT | – | 1 µM | 8
CN1CC(Oc2cnc(C#N)cc2-c2ccn3nc(NC(=O)C4CC4)cc3c2)C1 | KIT | – | 1 µM | 4
CC/C(=N\NC(=O)NCc1cccc(O)c1)c1ccc(O)c(C)c1O | Mast/stem cell growth factor receptor Kit (KIT, Homo sapiens, UniProt P10721, V654A) | – | 0.1 µM | -0.5
COc1cc2nccc(Oc3ccc(NC(=O)c4c5n(n(-c6ccc(F)cc6)c4=O)CCCC5)cc3)c2cc1OC | KIT | – | 0.1 µM | -1
CN(C)C1CCN(CC#Cc2nn(C3CCCC3)c3nc(NCc4ccccc4)ncc23)C1 (centres unmarked) | KIT | FRET | 10 µM | 11
